KDM4C inh: KDM4C (human) demethylase inhibition; Q9H3R0; GST-KDM4C 2-372, H3K9me3 peptide, LANCE TR-FRET; inhibition, % at 12.5 µM; actives 0.15% (n = 96,000);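 active means mean replicate inhibition above about 25%, with at least 55% of replicates also reaching it, limit read from the data, passing the limit was not always enough; inconclusive means only one of those two conditions met; inactive means neither condition met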
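reagent = H3K9me3 peptide substrate, Fe(II), 2-oxoglutarate | system = GST-tagged GASC-1 (JMJD2C) catalytic fragment, aa 2-372 | amount = enzyme final amount 10 nM | read-out = Fall in 671/618 emission ratio as inhibition | medium = HEPES buffer, pH 7.5, plus ascorbate | schedule = 30 min reaction, 60 min detection, RT | measured by = LANCE TR-FRET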
T cruzi growth-1: T. cruzi proliferation inhibition; inhibition, % at 8.34 µM; actives 5.9% (n = 77,000); T. cruzi beta-gal in NIH3T3, GalScreen luminescence, 90 h;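 active means mean inhibition above about 93%, with at least 55% of replicates each passing it, limit read from the data, passing the limit was not always enough; inconclusive means only one of those two conditions holds; inactive means neither condition holds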
Pf Dd2 inh: blocks growth of Plasmodium falciparum Dd2 parasites. P. falciparum Dd2 growth, SYBR Green, 72 h; active compounds read low. actives 2.3% (n = 94,000). AID 1159554. activity change, % at 10 µM; in the data active means activity change below about -80%; inconclusive means no clear call, values can overlap the other calls
IDH1 R132H inh: inhibitors of human IDH1 R132H; O75874; IDH1 R132H reductase, diaphorase/resazurin fluorescence, 60 min; inhibition, % at 10 µM; actives 0.18% (n = 70,000); in the data active means inhibition above about 34%; inconclusive means no clear call, values can overlap the other calls; inactive means below about 11%;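 further: 0% = DMSO and 100% = no enzyme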
Target sequence (O75874 whole entry R132H): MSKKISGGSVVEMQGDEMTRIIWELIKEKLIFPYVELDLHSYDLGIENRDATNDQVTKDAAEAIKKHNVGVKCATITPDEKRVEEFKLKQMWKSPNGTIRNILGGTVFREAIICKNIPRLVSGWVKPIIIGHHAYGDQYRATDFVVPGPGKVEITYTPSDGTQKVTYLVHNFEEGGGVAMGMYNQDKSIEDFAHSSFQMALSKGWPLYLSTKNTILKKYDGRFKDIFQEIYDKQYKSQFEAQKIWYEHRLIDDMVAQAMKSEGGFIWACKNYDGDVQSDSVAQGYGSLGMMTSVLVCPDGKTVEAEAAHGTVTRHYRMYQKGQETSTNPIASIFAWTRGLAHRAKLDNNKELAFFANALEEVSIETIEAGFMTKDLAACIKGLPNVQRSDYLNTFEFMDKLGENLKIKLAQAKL
T cruzi growth-2: inhibitors of T. cruzi proliferation; AID 651739; actives 72% (n = 5,600); T. cruzi beta-gal in NIH3T3, GalScreen luminescence, 90 h; shares compounds with T cruzi growth-1; inhibition, % at 8.35 µM;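 active means mean replicate inhibition above about 95% and at least 55% of replicates individually reaching it, limit read from the data; inconclusive means only one of the two criteria is met; inactive means neither criterion is met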
T cruzi growth-3: Trypanosoma cruzi proliferation inhibition; shares compounds with T cruzi growth-1; T. cruzi beta-gal in NIH3T3, GalScreen luminescence, 90 h; inhibition, % at 2.09 µM; actives 21% (n = 5,600); AID 651740;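 active means mean inhibition above about 95%, with at least 55% of replicates also reaching it, limit read from the data; inconclusive means meets just one of the two conditions; inactive means meets neither condition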;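 further: plate controls were neutral control median for no effect and positive control median for full effect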
NIH3T3 tox: cytotoxicity in mouse NIH/3T3 fibroblasts; shares compounds with T cruzi growth-1; NIH/3T3 viability, CellTiter-Glo ATP luminescence, 90 h; cytotoxicity (signal decrease), % at 8.35 µM; actives 14% (n = 5,600); AID 651742;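 active means mean signal decrease across replicates above about 35% based on untreated-well scatter, with enough replicates individually passing, limit read from the data; inconclusive means no rule stated though some were filed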;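 further: 0% = median of neutral control wells and 100% = median of positive control wells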
3T3 cytotox 2: NIH/3T3 (mouse) viability loss; shares compounds with T cruzi growth-1; actives 56% (n = 5,600); NIH/3T3 viability, CellTiter-Glo ATP luminescence, 90 h; inhibition, % at 24.9 µM;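 active means mean loss of cell viability signal at or above a set limit, and enough replicates individually reaching it; inconclusive means meets only the mean limit or only the replicate share; inactive means meets neither condition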;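 further: 0% = median of neutral control wells and 100% = median of positive control wells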
* hit, by the source's call; ? = inconclusive; · = no result given. Rows were chosen to be rich in hits. Some 5.8% of all compounds tested hit in one or more screens of this group.

SMILES	KDM4C inh	T cruzi growth-1	Pf Dd2 inh	IDH1 R132H inh	T cruzi growth-2	T cruzi growth-3	NIH3T3 tox	3T3 cytotox 2
C[C@@H]1CN([C@@H](C)CO)C(=O)CCCn2cc(nn2)CO[C@H]1CN(C)Cc1ccc(Cl)c(Cl)c1	1	135*	8	-3	77	74	-30	0
C[C@H](CO)N1C[C@H](C)[C@H](CN(C)C(=O)CC2CC2)Oc2cc(C#CCN(C)C)ccc2S1(=O)=O	-1	76	16	1	·	·	·	·
CO[C@@H]1CN(C)C(=O)c2ccc(NC(C)=O)cc2OC[C@H](C)N(Cc2cccc(F)c2)C[C@H]1C	-2	61	·	0	·	·	·	·
O=C(C1CCCC1)N1CCCCN2[C@H](CO)[C@@H](c3ccc(C#CC4CC4)cc3)[C@@H]2C1	·	113*	0	·	99*	74	19	17
COc1ccc(S(=O)(=O)Nc2ccc3c(c2)CC(=O)N([C@@H](C)CO)C[C@H](C)[C@H](CN(C)C(=O)NC(C)C)O3)cc1	-1	9	3	1	·	·	·	·
C[C@@H]1CCCCO[C@@H](CN(C)C(=O)Nc2ccccc2)[C@H](C)CN([C@H](C)CO)C(=O)c2cc(NC(=O)Nc3ccccc3)ccc2O1	-3	99*	-50	-1	108*	60	2	3
CCCC#Cc1ccc([C@H]2[C@H](C#N)N(C(=O)C3CC3)[C@H]2CO)cc1	-1	106*	-24	·	107*	89	-4	32*
CN(C)C(=O)c1ccc(-c2ccc3c(c2)[C@@H]2[C@@H](CCN2C(=O)C2CCOCC2)[C@H](CO)N3C)cc1	2	97*	-15	·	106*	40	-5	11
Cc1noc(C)c1NC(=O)Nc1ccc2c(c1)CC(=O)N([C@@H](C)CO)C[C@H](C)[C@H](CN(C)S(=O)(=O)c1ccc(F)cc1)O2	1	12	15	0	·	·	·	·
C[C@H](CO)N1C[C@H](C)[C@H](CN(C)Cc2ccc(Oc3ccccc3)cc2)Oc2ccc(NC(=O)Nc3cccc4ccccc34)cc2C1=O	-3	123*	-65	·	104*	100*	33	37*
CCCC#Cc1ccc2c(c1)O[C@@H](CN(C)Cc1ccc3c(c1)OCO3)[C@@H](C)CN([C@H](C)CO)S2(=O)=O	3	109*	·	0	92	105*	13	103*
C[C@H](CO)N1C[C@H](C)[C@H](CN(C)S(=O)(=O)c2ccccc2F)Oc2cc(C#Cc3cccc(F)c3)ccc2S1(=O)=O	13	109*	-16	0	103*	43	17	11
C[C@H]1CN([C@@H](C)CO)C(=O)c2cccc(NC(=O)c3ccncc3)c2O[C@H]1CN(C)Cc1ccncc1	-1	50	11	·	·	·	·	·
COc1ccc(OC(=O)N(C)C[C@H]2OCc3cn(nn3)CCCC(=O)N([C@H](C)CO)C[C@H]2C)cc1	1	22	2	0	·	·	·	·
C[C@@H]1CCCCO[C@@H](CN(C)S(=O)(=O)c2ccccc2)[C@@H](C)CN([C@@H](C)CO)C(=O)c2cc(NC(=O)Nc3ccc(C(F)(F)F)cc3)ccc2O1	1	105*	-59	·	103*	106*	37*	63*
C[C@@H]1CN([C@@H](C)CO)C(=O)c2cc(NC(=O)Nc3ccc4c(c3)OCO4)ccc2O[C@@H]1CN(C)S(=O)(=O)c1ccc(F)cc1	-2	24	12	0	·	·	·	·
Cc1noc(C)c1S(=O)(=O)N(C)C[C@@H]1OCCCC[C@@H](C)Oc2ccc(NC(=O)Cc3ccccc3)cc2C(=O)N([C@H](C)CO)C[C@H]1C	-1	56	-75	·	·	·	·	·
C[C@@H]1CN([C@H](C)CO)S(=O)(=O)c2ccc(C3=CCCCC3)cc2O[C@@H]1CN(C)Cc1ccncc1	2	110*	-15	15	100*	85	29	67*
COc1ccc(-c2ccc([C@H]3[C@@H](CO)N4CCCCN(S(=O)(=O)c5cccs5)C[C@@H]34)cc2)cc1	-1	107*	2	·	116*	89	23	10
C[C@@H]1CN([C@@H](C)CO)C(=O)c2cccc(NC(=O)NC3CCCCC3)c2O[C@H]1CN(C)S(=O)(=O)c1cn(C)cn1	-1	-36	7	0	·	·	·	·
COc1ccc(C)cc1S(=O)(=O)N1CCC(C(=O)Nc2ccc3c(c2)OCCO3)CC1	·	·	·	0	·	·	·	·
CCC(=O)N1CCCCN2[C@@H](CO)[C@@H](c3ccc(-c4cccc(C#N)c4)cc3)[C@@H]2C1	1	112*	-54	·	90	92	7	13
CCCN(C)C[C@@H]1Oc2cc(C#CC3CCCCC3)ccc2S(=O)(=O)N([C@H](C)CO)C[C@H]1C	-3	79	-20	0	·	·	·	·
Cc1noc(C)c1S(=O)(=O)N(C)C[C@H]1OCCCC[C@H](C)Oc2ccc(NS(=O)(=O)c3ccc(Cl)cc3)cc2C(=O)N([C@@H](C)CO)C[C@@H]1C	1	94	-50	·	·	·	·	·
CCCC#Cc1ccc2c(c1)O[C@H](CN(C)Cc1cncnc1)[C@@H](C)CN([C@@H](C)CO)S2(=O)=O	39*	?	-40	24	107*	101*	?	99*
SMILES	KDM4C inh	T cruzi growth-1	Pf Dd2 inh	IDH1 R132H inh	T cruzi growth-2	T cruzi growth-3	NIH3T3 tox	3T3 cytotox 2
Cc1noc(C)c1S(=O)(=O)Nc1ccc2c(c1)C(=O)N([C@@H](C)CO)C[C@@H](C)[C@@H](CN(C)Cc1ccc(C(F)(F)F)cc1)OCCCC[C@@H](C)O2	-2	99*	-18	2	94	112*	19	106*
COc1cccc(NC(=O)N[C@@H]2C=C[C@H](CC(=O)N3CCCCC3)O[C@@H]2CO)c1	1	·	7	·	·	·	·	·
Cc1ccc(-c2cnc3c(c2)C(=O)N([C@H](C)CO)C[C@@H](C)[C@H](CN(C)CC2CCOCC2)O3)cc1	-1	-88	-12	-3	·	·	·	·
Cc1ccc(S(=O)(=O)Nc2ccc3c(c2)C(=O)N([C@@H](C)CO)C[C@H](C)[C@@H](CN(C)S(=O)(=O)c2ccc(C)cc2)OCCCC[C@H](C)O3)cc1	-1	106*	-76	·	108*	85	-19	-17
Cc1cc(C(=O)Nc2cccc3c2O[C@H](CN(C)Cc2ccc(C(=O)Nc4ccccc4N)cc2)[C@@H](C)CN([C@@H](C)CO)C3=O)n(C)n1	-3	106*	-87*	·	106*	86	10	23
COc1ccc(S(=O)(=O)Nc2cccc3c2O[C@H](CN(C)Cc2ccc(C(F)(F)F)cc2)[C@@H](C)CN([C@H](C)CO)C3=O)cc1	0	62	-25	0	·	·	·	·
C[C@@H]1CN([C@@H](C)CO)S(=O)(=O)c2ccc(C#Cc3cccc(F)c3)cc2O[C@H]1CN(C)C(=O)NC1CCCCC1	-1	·	-29	5	·	·	·	·
